Columns and labels:
Rattus norvegicus [1] = test: Antihypertensive activity in spontaneously hypertensive rats was measured as average blood pressure at 100 mg/kg, po after 4 hours of postdose-1; No significant lowering of blood pressure; assay type: functional, organism-based; set-up: dose 100 mg/kg
Method in brief: (§1)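 SHR model with two successive doses, designated dose 1 and dose 2. Group-average blood pressure in mmHg was recorded before dosing and at 4 h and 24 h after each dose. The route is oral unless marked intra-arterial or subcutaneous. A table footnote marks doses that gave no significant lowering at 4 or 24 h postdose.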

Rattus norvegicus [2] = test: Antihypertensive activity in spontaneously hypertensive rats was measured as average blood pressure at 100 mg/kg, p.o. after 24 hours of postdose-1; No significant lowering of blood pressure; assay type: functional, organism-based; set-up: dose 100 mg/kg; method in brief: as §1
Rattus norvegicus [3] = test: Antihypertensive activity in spontaneously hypertensive rats was measured as average blood pressure at 14 mg/kg, p.o. after 24 hours of postdose-1; No significant lowering of blood pressure; assay type: functional, organism-based; set-up: dose 14 mg/kg; method in brief: as §1
Rattus norvegicus [4] = test: Antihypertensive activity in spontaneously hypertensive rats was measured as average blood pressure at 14 mg/kg, p.o. after 4 hours of postdose-1; No significant lowering of blood pressure; assay type: functional, organism-based; set-up: dose 14 mg/kg; method in brief: as §1
Rattus norvegicus [5] = test: Antihypertensive activity in spontaneously hypertensive rats was measured as average blood pressure at 30 mg/kg, p.o. after 4 hours of postdose-2; assay type: functional; conditions: route oral; method in brief: as §1
Rattus norvegicus [6] = test: Antihypertensive activity in spontaneously hypertensive rats was measured as average blood pressure at 30 mg/kg, po before predose; assay type: functional; method in brief: as §1
Rattus norvegicus [7] = test: Antihypertensive activity in spontaneously hypertensive rats was measured as average blood pressure at 30 mg/kg, p.o. after 24 hours of postdose-1; assay type: functional; conditions: route oral; method in brief: as §1
Rattus norvegicus [8] = test: Antihypertensive activity in spontaneously hypertensive rats was measured as average blood pressure at 30 mg/kg, p.o. after 4 hours of postdose-1; assay type: functional; conditions: route oral; method in brief: as §1
Rattus norvegicus [9] = test: Antihypertensive activity in spontaneously hypertensive rats was measured as average blood pressure at 30 mg/kg, po after 24 hours of postdose-2; assay type: functional; method in brief: as §1
Rattus norvegicus [10] = test: Antihypertensive activity in spontaneously hypertensive rats was measured as average blood pressure at 15 mg/kg, po after 24 hours of postdose-1; No significant lowering of blood pressure; assay type: functional, organism-based; set-up: dose 15 mg/kg; method in brief: as §1
Rattus norvegicus [11] = test: Antihypertensive activity in spontaneously hypertensive rats was measured as average blood pressure at 15 mg/kg, p.o. after 4 hours of postdose-1; No significant lowering of blood pressure; assay type: functional, organism-based; set-up: dose 15 mg/kg; method in brief: as §1
Rattus norvegicus [12] = test: Antihypertensive activity in spontaneously hypertensive rats was measured as average blood pressure at 50 mg/kg, p.o. after 24 hours of postdose-1; assay type: functional; conditions: route oral
Method in brief: (§2)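 Spontaneously hypertensive rats dosed orally twice. Average blood pressure (mmHg) recorded before dosing and at 4 h and 24 h after the first dose and after the second dose. Postdose values checked for significant lowering against predose.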

Rattus norvegicus [13] = test: Antihypertensive activity in spontaneously hypertensive rats was measured as average blood pressure at 50 mg/kg, p.o. before predose; assay type: functional; conditions: route oral; method in brief: as §2
Rattus norvegicus [14] = test: Antihypertensive activity in spontaneously hypertensive rats was measured as average blood pressure at 50 mg/kg, po after 4 hours of postdose-2; assay type: functional; method in brief: as §2
Rattus norvegicus [15] = test: Antihypertensive activity in spontaneously hypertensive rats was measured as average blood pressure at 50 mg/kg, p.o. after 4 hours of postdose-1; assay type: functional; conditions: route oral; method in brief: as §2
Rattus norvegicus [16] = test: Antihypertensive activity in spontaneously hypertensive rats was measured as average blood pressure at 50 mg/kg, p.o. after 24 hours of postdose-2; assay type: functional; conditions: route oral; method in brief: as §2

Compound | BP (Rattus norvegicus [1]) | BP (Rattus norvegicus [2]) | BP (Rattus norvegicus [5]) [mmHg] | BP (Rattus norvegicus [6]) [mmHg] | BP (Rattus norvegicus [7]) [mmHg] | BP (Rattus norvegicus [8]) [mmHg] | BP (Rattus norvegicus [9]) [mmHg] | also measured
CC(=O)c1c(-c2ccc(Cl)cc2)c(-c2ccc(Cl)cc2)nn(CCOC(=O)C(Cc2ccccc2)NC(=O)OCc2ccccc2)c1=O (configuration not stated) | Not significant | Not significant |  |  |  |  |  | 
CC(=O)c1c(-c2ccc(Cl)cc2)c(-c2ccc(Cl)cc2)nn(CCOC(=O)C(NC(=O)OCc2ccccc2)C2(/N=C(/N)N[N+](=O)[O-])CCC2)c1=O (configuration not stated) | Not significant | Not significant |  |  |  |  |  | 
CC(=O)c1c(-c2ccc(Cl)cc2)c(-c2ccc(Cl)cc2)nn(CCOC(=O)CNC(=O)OCc2ccccc2)c1=O | Not significant | Not significant |  |  |  |  |  | 
CC(=O)c1c(-c2ccc(Cl)cc2)c(-c2ccc(Cl)cc2)nn(CCOC(=O)C(N)C(C)C)c1=O (configuration not stated) |  |  |  |  |  |  |  | BP (Rattus norvegicus [3]): Not significant; BP (Rattus norvegicus [4]): Not significant
CCC(=O)OCCn1nc(-c2ccc(Cl)cc2)c(-c2ccc(Cl)cc2)c(C(C)=O)c1=O |  |  | 129 | 181 | 136 | 133 | 168 | 
CSCCC(N)C(=O)OCCn1nc(-c2ccc(Cl)cc2)c(-c2ccc(Cl)cc2)c(C(C)=O)c1=O (configuration not stated) |  |  |  |  |  |  |  | BP (Rattus norvegicus [10]): Not significant; BP (Rattus norvegicus [11]): Not significant
CC(=O)c1c(-c2ccc(Cl)cc2)c(-c2ccc(Cl)cc2)nn(CCOC(=O)C(NC(=O)OCc2ccccc2)C(C)C)c1=O (configuration not stated) | Not significant | Not significant |  |  |  |  |  | 
CCCCCCCCCCCCCCCCCC(=O)OCCn1nc(-c2ccc(Cl)cc2)c(-c2ccc(Cl)cc2)c(C(C)=O)c1=O |  |  | 142 | 181 | 162 | 168 | 137 | 
N=C(N)NCCN1CCCCCCC1 [GUANETHIDINE] |  |  |  |  |  |  |  | BP (Rattus norvegicus [12]): 166 mmHg; BP (Rattus norvegicus [13]): 187 mmHg; BP (Rattus norvegicus [14]): 138 mmHg; BP (Rattus norvegicus [15]): 154 mmHg; BP (Rattus norvegicus [16]): 186 mmHg
CC(=O)c1c(-c2ccc(Cl)cc2)c(-c2ccc(Cl)cc2)nn(CCOC(=O)c2ccccc2)c1=O |  |  | 136 | 173 | 139 | 116 | 130 | 

— ChEMBL document CHEMBL1121378, “Lipophilic and hydrophilic esters of 4-acetyl-2-(2-hydroxyethyl)-5,6-bis(4-chlorophenyl)-2H-pyridazin-3-one as antihypertensive agents” (1980)
